Test results: ChEMBL document CHEMBL4842314, “Synthesis and SAR evaluation of coumarin derivatives as potent cannabinoid receptor agonists” (Eur J Med Chem, 2021)
pEC50, pKi: −log10 of the molar value.

Assays:
Cannabinoid receptor 1 [1] = molecular target: T1, Cannabinoid receptor 1 (Homo sapiens, UniProt P21554); assay: Displacement of [3H]-CP55940 from human recombinant CB1 receptor expressed in CHO-K1 cell membrane measured after 3 hrs by scintillation spectrometry; type: cell membranes
Cannabinoid receptor 2 [2] = molecular target: T2, Cannabinoid receptor 2 (Homo sapiens, UniProt P34972); assay: Displacement of [3H]-CP55940 from human recombinant CB2 receptor expressed in CHO-K1 cell membrane measured after 3 hrs by scintillation spectrometry; type: cell membranes; settings: read-out: Ki
Cannabinoid receptor 1 [3] = molecular target: T1, Cannabinoid receptor 1; assay: Displacement of [3H]-CP55940 from human recombinant CB1 receptor expressed in CHO-K1 cell membrane at 1 uM measured after 3 hrs by scintillation spectrometry; type: cell membranes; settings: filed as agonist
Cannabinoid receptor 2 [4] = molecular target: T2, Cannabinoid receptor 2; assay: Displacement of [3H]-CP55940 from human recombinant CB2 receptor expressed in CHO-K1 cell membrane at 1 uM measured after 3 hrs by scintillation spectrometry; type: cell membranes; settings: filed as agonist
Cannabinoid receptor 2 [5] = molecular target: T2, Cannabinoid receptor 2; assay: Agonist activity at human recombinant CB2 receptor expressed in CHO-K1 cell membrane assessed as increase in GTPgammaS binding at 1 uM pretreated for 30 mins followed by [35S]GTPgammaS addition for 90 mins by [35S]GTP-gammaS binding assay relative to CP55940; type: functional, cell membranes; settings: time 120.0 min
How it was run: (§1)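 Membranes (5 μg) from PathHunter CHOK1 cells stably expressing hCB1 or hCB2 pre-incubated 30 min at room temperature with test ligand at 1 μM final, 1 μM GDP and 5 μg saponin in Tris-HCl pH 7.4, MgCl2, NaCl, EDTA, BSA, DTT. [35S]GTPγS (0.3 nM final) was then added for 90 min at 25 °C. Filtration on GF/B. Emax given relative to CP55,940 (100%), two experiments in duplicate.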

Homo sapiens = species on record: Homo sapiens; assay: Selectivity ratio of Ki for human recombinant CB2 receptor expressed in CHO-K1 cell membrane to Ki for human recombinant CB1 receptor expressed in CHO-K1 cell membrane; type: cell-based
Cannabinoid receptor 1 [6] = molecular target: T1, Cannabinoid receptor 1; assay: Agonist activity at human recombinant CB1 receptor expressed in CHO-K1 cell membrane assessed as increase in GTPgammaS binding at 1 uM pretreated for 30 mins followed by [35S]GTPgammaS addition for 90 mins by [35S]GTP-gammaS binding assay relative to CP55940; type: functional, cell membranes; settings: filed as agonist, time 120.0 min; how it was run: as §1
Cannabinoid receptor 1 [7] = molecular target: T1, Cannabinoid receptor 1; assay: Agonist activity at human recombinant CB1 receptor expressed in CHO-K1 cell membrane assessed as increase in GTPgammaS binding pretreated for 30 mins followed by [35S]GTPgammaS addition for 90 mins by [35S]GTP-gammaS binding assay; type: functional, cell membranes
How it was run: (§2)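 Concentration-response [35S]GTPγS binding on 5 μg hCB1 or hCB2 CHOK1 membranes. Ligand, 1 μM GDP and saponin pre-incubated 30 min at room temperature, then 0.3 nM [35S]GTPγS added for 90 min at 25 °C. Filtration read-out. Three experiments in duplicate.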

Cannabinoid receptor 2 [8] = molecular target: T2, Cannabinoid receptor 2; assay: Agonist activity at human recombinant CB2 receptor expressed in CHO-K1 cell membrane assessed as increase in GTPgammaS binding pretreated for 30 mins followed by [35S]GTPgammaS addition for 90 mins by [35S]GTP-gammaS binding assay; type: functional, cell membranes; how it was run: as §2

T2 sequence (P34972 whole entry): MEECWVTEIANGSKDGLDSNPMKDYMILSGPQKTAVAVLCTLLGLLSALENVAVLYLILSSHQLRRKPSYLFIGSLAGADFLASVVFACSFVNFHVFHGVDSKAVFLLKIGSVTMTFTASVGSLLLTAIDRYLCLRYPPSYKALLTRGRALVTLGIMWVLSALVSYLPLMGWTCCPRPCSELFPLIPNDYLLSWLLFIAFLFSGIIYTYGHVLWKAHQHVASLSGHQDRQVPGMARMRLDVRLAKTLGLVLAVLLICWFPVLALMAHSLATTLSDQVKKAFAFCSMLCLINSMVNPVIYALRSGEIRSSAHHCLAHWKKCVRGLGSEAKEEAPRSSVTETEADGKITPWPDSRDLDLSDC
T1 sequence (P21554 whole entry): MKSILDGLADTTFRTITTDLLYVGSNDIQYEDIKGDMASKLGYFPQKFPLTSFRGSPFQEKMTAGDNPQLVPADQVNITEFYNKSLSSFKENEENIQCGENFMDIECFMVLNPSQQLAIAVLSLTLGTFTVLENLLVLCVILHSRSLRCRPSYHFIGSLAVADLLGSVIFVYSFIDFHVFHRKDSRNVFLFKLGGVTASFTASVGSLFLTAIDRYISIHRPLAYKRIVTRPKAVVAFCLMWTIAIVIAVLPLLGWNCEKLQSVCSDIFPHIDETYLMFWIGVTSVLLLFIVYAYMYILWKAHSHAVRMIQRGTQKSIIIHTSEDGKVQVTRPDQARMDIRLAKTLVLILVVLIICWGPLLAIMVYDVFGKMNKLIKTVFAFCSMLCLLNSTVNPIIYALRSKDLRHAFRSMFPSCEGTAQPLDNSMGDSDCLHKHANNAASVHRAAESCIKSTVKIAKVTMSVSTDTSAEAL

Row | SMILES | Ki (Cannabinoid receptor 1 [1]; read-out: pKi (converted)) [nM] | pKi (Cannabinoid receptor 2 [2]) | inhibition (Cannabinoid receptor 1 [3]) [%] | inhibition (Cannabinoid receptor 2 [4]) [%] | Emax (Cannabinoid receptor 2 [5]; filed as agonist) [%] | Ratio Ki (Homo sapiens) | pKi (Cannabinoid receptor 1 [1]; read-out: Ki) | Emax (Cannabinoid receptor 1 [6]) [%] | Emax (Cannabinoid receptor 2 [5]) [%] | pEC50 (Cannabinoid receptor 1 [7]) | pEC50 (Cannabinoid receptor 2 [8])
1 | CCCCc1cc2c(O)cc(C3(CCCC)CCCCC3)cc2oc1=O | > 1000 | 7.90 | 48 | > 50 | 65 | 79 |  |  |  |  | 
2 | CCCCCc1cc(OC)c2cc(Cc3ccccn3)c(=O)oc2c1 |  | 7.08 | > 50 | > 50 |  |  | 7.15 | 46 | 34 | 6.00 | 6.73
